Results as given in ChEMBL document CHEMBL4138111, “Nanomolar anti-sickling compounds identified by ligand-based pharmacophore approach” (Eur J Med Chem, 2017).

What was measured:
J774 = test: Cytotoxicity against mouse J774 cells assessed as cell viability up to 100 uM after 72 hrs by AlamarBlue assay; assay type: cell-based; details: j774, 72 h
In short: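 J774 murine macrophage-like cells are seeded at 2 × 10^5 cells/well in DMEM with 10% FBS and gentamycin and incubated 2 h at 37 °C, 5% CO2. Compounds are added at five concentrations (6.25-100) for 72 h, in 5% DMSO/saline vehicle. Alamar Blue is then added for 12 h more, with absorbance read at 570 and 600 nm. Gentian violet serves as positive control. Triplicates, three experiments.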

[1] = biological target: T1, Adenosine receptor A2b (Homo sapiens) (UniProt P29275); test: Antagonist activity at Adenosine receptor subtype 2B in human RBC assessed as inhibition of NECA-induced-sickling effect by measuring change in erythrocyte morphology preincubated for 3 hrs with occasional gentle stirring for every 30 min followed by incubated for 2 to 12 hrs under normoxic/hypoxic condition measured for every 12 hrs by microscopic analysis; assay type: functional, cell-based
T1 sequence (whole entry): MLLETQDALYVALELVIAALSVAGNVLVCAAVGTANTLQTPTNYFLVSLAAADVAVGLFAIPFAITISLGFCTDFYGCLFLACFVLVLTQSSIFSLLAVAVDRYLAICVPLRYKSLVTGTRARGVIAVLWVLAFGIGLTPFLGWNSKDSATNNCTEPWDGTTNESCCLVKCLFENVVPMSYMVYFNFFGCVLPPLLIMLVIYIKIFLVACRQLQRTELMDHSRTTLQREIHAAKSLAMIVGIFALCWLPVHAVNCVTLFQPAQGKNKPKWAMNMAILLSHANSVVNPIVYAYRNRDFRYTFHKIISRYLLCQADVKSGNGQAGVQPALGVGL
In short: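 Patient SCA erythrocytes are treated as in the EC50 sickling assay. Compounds are tested at three concentrations (0.03-1) against six NECA concentrations (0.001-1000). Sickling is scored by microscopy. NECA EC50 is determined with and without compound, and the dose ratio is derived from these. pKb is obtained by Schild analysis as log[DR−1] − log[B]. Mean ± SD of five experiments.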

[2] = biological target: T1, Adenosine receptor A2b (Homo sapiens); test: Antagonist activity at Adenosine receptor subtype 2B in human RBC assessed as change in erythrocyte morphology at 10 uM incubated for 3 hrs with occasional gentle stirring for every 30 min measured for every 12 hrs by microscopic analysis relative to control; assay type: functional, cell-based; parameters: scale not given: the % may be the effect or the level left
In short: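 RBCs come from sickle cell anemia patients, washed in 0.9% saline and diluted 1:10. Cells are exposed to compound at a single 10 µM final concentration for 3 h at 37 °C, stirred gently every 30 min, then given 2% sodium metabisulfite. Morphology is read by microscopy (40X) every 12 h, counting >500 erythrocytes from five random fields. Triplicate assays; MRS1754 (10 µM) is the reference antagonist.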

Adenosine receptor = Adenosine receptor (Homo sapiens, UniProt P30542+P29275+P0DMS8+P29274); test: Antagonist activity at Adenosine receptor in human RBC assessed as change in erythrocyte morphology incubated for 3 hrs with occasional gentle stirring for every 30 min measured for every 12 hrs by microscopic analysis; assay type: cell-based
In short: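 Erythrocytes from sickle cell anemia patients are separated by centrifugation (5 min, 16,000 g, 4 °C), washed three times in 0.9% saline and diluted 1:10 in saline. Cells are held with compound at 37 °C for 3 h, then challenged with 2% sodium metabisulfite. Sickled cells (>500 cells, five fields, 40X) are counted. Seven concentrations (0.001-100) are tested. EC50 comes from biphasic nonlinear regression with Hill slopes fixed at 1.0. Mean ± SD of five experiments, each in triplicate.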

inhibition [1] | pKb [1] | Activity [2] [%] | pEC50 (Adenosine receptor) | SMILES | Activity (J774)
Dose-dependent effect | 8.31 | > 70 | 5.29 | O=C(CN1CCOC(Cn2cncn2)C1)Nc1cccnc1 (stereo not drawn) | Non-Toxic
Dose-dependent effect | 8.68 | 54 |  | CCCn1c(=O)c2[nH]c(-c3ccc(OCC(=O)Nc4ccc(C#N)cc4)cc3)nc2n(CCC)c1=O | 
Dose-dependent effect | 9.54 | > 70 |  | CC(OC(=O)c1nccnc1N)C(=O)NCc1ccc2c(c1)OCO2 (stereo not drawn) | 
Dose-dependent effect | 7.38 | > 70 | 5.06 | Cc1cc(NC(=O)CNc2ccc3c(c2)OC(F)(F)O3)on1 | 
Dose-dependent effect | 9.45 | > 70 |  | CCCc1cc(O)nc(SC(C)C(=O)Nc2cc(C)no2)n1 (stereo not drawn) | Non-Toxic
Dose-dependent effect | 7.99 | > 70 | 4.21 | CC(C)c1noc(OCC(=O)NCc2ccc3c(c2)OCO3)n1 | 
